In ChEMBL document CHEMBL1133516, “Biarylpropylsulfonamides as novel, potent potentiators of 2-amino-3- (5-methyl-3-hydroxyisoxazol-4-yl)- propanoic acid (AMPA) receptors” (J Med Chem, 2000) one finds EC50 data, which are given here for 29 molecules.

Molecules are shown by their SMILES.

As usually defined, the EC50 is the concentration needed to bring the measured effect to its halfway point.

Sequence of Glutamate receptor 4 (P48058 whole entry): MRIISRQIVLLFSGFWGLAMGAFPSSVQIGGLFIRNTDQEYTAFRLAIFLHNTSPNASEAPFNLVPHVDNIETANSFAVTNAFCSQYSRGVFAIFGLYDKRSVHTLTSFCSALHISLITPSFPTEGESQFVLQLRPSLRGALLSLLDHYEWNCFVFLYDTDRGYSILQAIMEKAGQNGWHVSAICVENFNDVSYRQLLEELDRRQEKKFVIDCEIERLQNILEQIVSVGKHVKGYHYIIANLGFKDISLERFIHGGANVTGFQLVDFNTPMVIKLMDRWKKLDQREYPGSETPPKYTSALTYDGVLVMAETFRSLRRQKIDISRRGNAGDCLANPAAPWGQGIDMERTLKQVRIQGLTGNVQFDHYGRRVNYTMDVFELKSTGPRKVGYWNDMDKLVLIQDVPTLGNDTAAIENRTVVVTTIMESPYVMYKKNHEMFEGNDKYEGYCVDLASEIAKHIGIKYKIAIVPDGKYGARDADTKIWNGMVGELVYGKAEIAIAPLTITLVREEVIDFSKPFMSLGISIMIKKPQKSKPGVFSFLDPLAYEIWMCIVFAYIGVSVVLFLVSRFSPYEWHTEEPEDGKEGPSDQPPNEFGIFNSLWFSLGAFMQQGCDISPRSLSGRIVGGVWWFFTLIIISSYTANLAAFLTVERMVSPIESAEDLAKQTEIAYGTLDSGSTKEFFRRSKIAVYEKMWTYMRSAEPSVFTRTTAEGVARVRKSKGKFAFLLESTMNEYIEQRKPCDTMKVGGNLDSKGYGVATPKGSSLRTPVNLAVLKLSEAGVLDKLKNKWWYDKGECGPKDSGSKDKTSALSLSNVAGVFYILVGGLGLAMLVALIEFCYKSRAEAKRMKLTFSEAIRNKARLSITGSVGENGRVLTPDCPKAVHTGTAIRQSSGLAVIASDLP

This assay addresses Glutamate receptor 4 (Homo sapiens, UniProt P48058). Description: Tested for potentiation towards human iGluR4 receptor expressed in HEK293 cells. Format: functional, cell-based. The essentials: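 Human GluR4 flip, stably homomerically expressed in HEK-293 cells. Cells loaded 60 min with 20 µM Fluo3-AM in HEPES buffer (138 mM NaCl, 5 mM CaCl2, 10 mM glucose, pH 7.1-7.3), then washed. Calcium-influx fluorescence read after 100 µM L-glutamate with compound at various concentrations. Responses expressed as % of 100 µM cyclothiazide; EC50 ± SEM calculated.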
Take `CC(CNS(=O)(=O)C(C)C)c1ccc(-c2ccc(C(F)(F)F)cc2)cc1` (centres undefined): the EC50 was greater than 3 µM.
With `Cc1ccc(-c2ccc(C(C)CNS(=O)(=O)C(C)C)cc2)cc1` (centres undefined) the figure was 0.27 µM; with `CC(CNS(=O)(=O)C(C)C)c1ccc(C(C)(C)C)cc1` (centres undefined), 1.2 µM; with `CCCS(=O)(=O)NCC(C)c1ccc(-c2ccccc2F)cc1` (centres undefined), 23.8 µM.
For `NS(=O)(=O)c1cc2c(cc1Cl)NC(C1CC3C=CC1C3)NS2(=O)=O` (centres undefined) [CYCLOTHIAZIDE], the EC50 came out at 3.8 µM.
On to `CC(CN)c1ccc(-c2ccccc2F)cc1` (centres undefined), for which the EC50 is greater than 100 µM.
With `CC(CNS(=O)(=O)C(F)(F)F)c1ccc(-c2ccccc2F)cc1` (centres undefined) the figure was 32.9 µM; with `CC(CNS(=O)(=O)C(C)C)c1ccc(-c2ccccc2F)cc1` (centres undefined), 4.4 µM; with `O=C(c1ccc2nccnc2c1)N1CCCCC1` [CX516], greater than 1000 µM.
On to `CC(CNS(=O)(=O)C(C)C)c1ccc(-c2ccc(Cl)cc2)cc1` (centres undefined), for which the EC50 was greater than 3 µM.
With `CC(C)S(=O)(=O)NCC(Cc1ccccc1)c1ccc(C(C)(C)C)cc1` (centres undefined) the figure was greater than 100 µM.
With `CC(CNS(=O)(=O)N(C)C)c1ccc(-c2ccccc2F)cc1` (centres undefined) the figure was 4 µM.
With `CC(C)S(=O)(=O)NCC(CCc1ccccc1)c1ccc(C(C)(C)C)cc1` (centres undefined) the figure was greater than 100 µM; with `CC(CNS(=O)(=O)C(C)C)c1ccc(-c2ccc(C#N)cc2)cc1` (centres undefined), 0.29 µM.
With `CC(CNS(C)(=O)=O)c1ccc(-c2ccccc2F)cc1` (centres undefined), the EC50 was 19.6 µM.
As for `CC(CNS(=O)(=O)C(C)C)c1ccc(-c2ccsc2)cc1` (centres undefined), the EC50 was found to be 0.66 µM.
With `CC(CNS(=O)(=O)C(C)C)c1ccc(-c2ccc(C(=O)O)cc2)cc1` (centres undefined) the figure was 1.4 µM.
With `CC(CNS(=O)(=O)c1ccccc1)c1ccc(-c2ccccc2F)cc1` (centres undefined) the figure was 62.5 µM.
With `CCS(=O)(=O)NCC(C)c1ccc(-c2ccccc2F)cc1` (centres undefined) the figure was 5.4 µM.
In the case of `CC(C)S(=O)(=O)NCCc1ccc(-c2ccccc2F)cc1`, the EC50 is 7.2 µM.
With `CC(CNS(=O)(=O)C(C)C)c1ccc(-c2ccc(C=O)cc2)cc1` (centres undefined) the figure was 0.25 µM; with `CCC(CNS(=O)(=O)C(C)C)c1ccc(C(C)(C)C)cc1` (centres undefined), 2 µM; with `CC(CNS(=O)(=O)C(C)C)c1ccc(-c2ccccc2)cc1` (centres undefined), 1 µM.
With `CCCC(CNS(=O)(=O)C(C)C)c1ccc(C(C)(C)C)cc1` (centres undefined) the figure was 27.9 µM; with `CC(CNS(C)(=O)=O)c1ccc(-c2ccsc2)cc1` (centres undefined), 4.5 µM.
For `CC(CNS(=O)(=O)C(C)C)c1ccc(-c2ccc(N)cc2)cc1` (centres undefined), the EC50 was 0.13 µM.
With `CC(C)S(=O)(=O)NCCc1ccc(C(C)(C)C)cc1` the figure was 12.8 µM.
With `CC(CNS(=O)(=O)Cc1ccccc1)c1ccc(-c2ccccc2F)cc1` (centres undefined) the figure was greater than 100 µM.
With `CCCCS(=O)(=O)NCC(C)c1ccc(-c2ccccc2F)cc1` (centres undefined) the figure was greater than 100 µM.
